Laboratory results reported in publication PMC8530978 (Bioorganic chemistry, 2021).

Key:
[1] = test system: NCI sixty human tumor cell line panel; test: NCI sixty human tumor cell line panel, single dose 10 μM; type: cell-based; settings: for activity at 10 µM: read-out: Mean % growth at 10 μM; for growth inhibition activity (in words): NCI 60 single dose 10 μM; for Mean % growth at 10 μM: mean growth percent over NCI 60 panel, single dose 10 μM
HDAC8 = biological target: T1, HDAC8 (Homo sapiens, UniProt Q9BY41); test: HDAC-Glo inhibitor testing with recombinant HDAC8; type: biochemical; settings: read-out: HDAC8 activity remaining
T1 sequence (Q9BY41 1-377): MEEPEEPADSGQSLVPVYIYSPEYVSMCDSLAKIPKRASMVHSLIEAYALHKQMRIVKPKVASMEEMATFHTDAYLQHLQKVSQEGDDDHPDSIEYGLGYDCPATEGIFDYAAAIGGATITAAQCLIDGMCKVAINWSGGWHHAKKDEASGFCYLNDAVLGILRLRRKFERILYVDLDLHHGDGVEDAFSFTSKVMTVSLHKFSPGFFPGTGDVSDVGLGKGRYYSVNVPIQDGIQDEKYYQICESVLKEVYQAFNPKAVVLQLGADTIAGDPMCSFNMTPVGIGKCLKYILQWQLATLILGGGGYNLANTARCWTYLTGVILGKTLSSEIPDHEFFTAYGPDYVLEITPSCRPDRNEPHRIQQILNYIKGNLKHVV

[2] = test system: mitotic spindle of HeLaM cells; type: cell-based; settings: compound 10 μM + MG132 + ZM447439 (DMSO+MG132+ZM447439 3%)
HeLaM cells = test: Flow cytometry cell cycle analysis; type: cell-based; settings: 72 hr post treatment (DMSO 14%)
Outline: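 5 × 10^5 HeLaM cells plated, treated next day with test compound or DMSO for 24, 48 or 72 h. All cells (floating and attached) collected and fixed in 70% ethanol (final). […] 10 μg/ml, 30 min, 37 °C, then propidium iodide in PBS + 2% FBS. SubG1 gated; subG1 excluded before modeling live-cell cycle distribution.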

Row | Molecule | activity at 10 µM ([1]; Homo sapiens) | also measured
1 | O=C(Cc1ccc(/C=C/C(=O)c2nccs2)cc1)Nc1ccccc1 [TPE-30, (E)-2-(4-(3-Oxo-3-(thiazol-2-yl)prop-1-en-1-yl)phenyl)-N-phenylacetamide] | 84.3% | growth inhibition activity (in words) [1]: inactive
2 | Cn1ccnc1C(=O)/C=C/c1ccc(CC(=O)Nc2ccc(C(F)(F)F)cc2)cc1 [IPE-23, (E)-2-(4-(3-(1-methyl-1H-imidazol-2-yl)-3-oxoprop-1-en-1-yl)phenyl)-N-(4-(trifluoromethyl)phenyl)acetamide] | 13% | –
3 | Cn1ccnc1C(=O)C1CC1c1ccc(CC(=O)Nc2ccc(Br)cc2)cc1 (centres unmarked) [IPE-29, N-(4-bromophenyl)-2-(4-(2-(1-methyl-1H-imidazole-2-carbonyl)cyclopropyl)phenyl)acetamide] | 98.7% | remaining activity at 100 µM (HDAC8): 20 to 60%; growth inhibition activity (in words) [1]: virtually inactive
4 | COc1ccc(NC(=O)Cc2ccc(/C=C/C(=O)c3ncc[nH]3)cc2)cc1 [IPE-4, (E)-2-(4-(3-(1H-imidazol-2-yl)-3-oxoprop-1-en-1-yl)phenyl)-N-(4-methoxyphenyl)acetamide] | 66.8% | –
5 | O=C(Cc1ccc(/C=C/C(=O)c2ncccn2)cc1)Nc1ccccc1 [PPE-31, (E)-2-(4-(3-Oxo-3-(pyrimidin-2-yl)prop-1-en-1-yl)phenyl)-N-phenylacetamide] | 99.1% | –
6 | O=C(Cc1ccc(/C=C/C(=O)c2ncc[nH]2)cc1)Nc1ccccc1 [IPE-1, (E)-2-(4-(3-(1H-Imidazol-2-yl)-3-oxoprop-1-en-1-yl)phenyl)-N-phenylacetamide] | 45.3% | inhibition at 10 µM ([1]; Homo sapiens, read-out: growth inhibition at 10 μM): > 50%
7 | O=C(Cc1ccc(/C=C/C(=O)c2ncc[nH]2)cc1)Nc1c(F)c(F)c(F)c(F)c1F [IPE-13, (E)-2-(-4(3-(1H-imidazol-2-yl)-3-oxoprop-1-en-1-yl)phenyl)-N-(perfluorophenyl)acetamide] | 91.8% | –
8 | O=C(Cc1ccc(/C=C/C(=O)c2ccccc2O)cc1)Nc1cccc2ccccc12 [HPE-36, (E)-2-(4-(3-(2-Hydroxyphenyl)-3-oxoprop-1-en-1-yl)phenyl)-N-(naphthalen-1-yl)acetamide] | 96.2% | –
9 | O=C(Cc1ccc(C(O)CC(=O)c2ccccc2O)cc1)Nc1ccccc1 (centres unmarked) [HPE-34, 2-(4-(1-Hydroxy-3-(2-hydroxyphenyl)-3-oxopropyl)phenyl)-N-phenylacetamide] | 89.6% | –
10 | O=C(Cc1ccc(/C=C/C(=O)c2ccccc2O)cc1)Nc1ccccc1 [HPE-32, (E)-2-(4-(3-(2-Hydroxyphenyl)-3-oxoprop-1-en-1-yl)phenyl)-N-phenylacetamide] | 85.9% | –
11 | O=C(Cc1ccc(/C=C/C(=O)c2ncc[nH]2)cc1)Nc1cc(F)c(F)c(F)c1 [IPE-12, (E)-2-(-4(3-(1H-imidazol-2-yl)-3-oxoprop-1-en-1-yl)phenyl)-N-(3,4,5-trifluorophenyl)acetamide] | 51.1% | –
12 | CN(C)c1ccc(NC(=O)Cc2ccc(/C=C/C(=O)c3ccccc3O)cc2)cc1 [HPE-35, (E)-N-(4-(Dimethylamino)phenyl)-2-(4-(3-(2-hydroxyphenyl)-3-oxoprop-1-en-1-yl)phenyl)acetamide] | 85.9% | –
13 | Cn1ccnc1C(=O)/C=C/c1ccc(CC(=O)NC2CCCCC2)cc1 [IPE-15, (E)-N-Cyclohexyl-2-(4-(3-(1-methyl-1H-imidazol-2-yl)-3-oxoprop-1-en-1-yl)phenyl)acetamide] | 57.7% | –
14 | O=C(Cc1ccc(/C=C/C(=O)c2ncc[nH]2)cc1)Nc1ccc(C(F)(F)F)cc1 [IPE-11, (E)-2-(4-(3-(1H-Imidazole-2-yl)-3-oxoprop-1-en-1-yl)phenyl)-N-(4-(trifluoromethyl)phenyl)acetamide] | 23.5% | –
15 | CCn1ccnc1C(=O)/C=C/c1ccc(CC(=O)Nc2ccc(F)cc2)cc1 [IPE-21, (E)-2-(4-(3-(1-Ethyl-1H-imidazol-2-yl)-3-oxoprop-1-en-1-yl)phenyl)-N-(4-fluorophenyl)acetamide] | 29.2% | –
16 | O=C(Cc1ccc(/C=C/C(=O)c2ncc[nH]2)cc1)Nc1ccc(S(F)(F)(F)(F)F)cc1 [IPE-10, (E)-2-(-4(3-(1H-imidazol-2-yl)-3-oxoprop-1-en-1-yl)phenyl)-N-(4-pentafluorosulfaneyl)acetamide] | – | Mean % growth at 10 μM [1]: 64.07%
17 | O=C(Cc1ccc(/C=C/C(=O)c2nccn2Cc2ccccc2)cc1)Nc1ccc(F)cc1 [IPE-20, (E)-2-(4-(3-(1-Benzyl-1H-imidazol-2-yl)-3-oxoprop-1-en-1-yl)phenyl)-N-(4-fluorophenyl)acetamide] | 54.7% | –
18 | O=C(Cc1ccc(/C=C/C(=O)c2ncc[nH]2)cc1)Nc1cccc2ccccc12 [IPE-6, (E)-2-(4-(3-(1H-imidazol-2-yl)-3-oxoprop-1-en-1-yl)phenyl)-N-(naphthalen-1-yl)acetamide] | 76.3% | –
19 | O=C(Cc1ccc(/C=C/C(=O)c2ncc[nH]2)cc1)NC1CCCCC1 [IPE-2, (E)-2-(4-(3-(1H-Imidazol-2-yl)-3-oxoprop-1-en-1-yl)phenyl)-N-cyclohexylacetamide] | 70% | growth inhibition activity (in words) [1]: almost completely inactive
20 | Cn1ccnc1C(=O)/C=C/c1ccc(CC(=O)Nc2ccc(Cl)cc2)cc1 [IPE-17, (E)-N-(4-chlorophenyl)-2-(4-(3-(1-methyl-1H-imidazol-2-yl)-3-oxoprop-1-en-1-yl)phenyl)acetamide] | 19.3% | –
21 | CN1CCc2c(c3ccccc3n2Cc2ccc(C(=O)NO)cc2)C1 [Tubastatin A, reference compound] | – | spindle collapse [2]: did not produce the same aberrant spindle; subG1 population (HeLaM cells): little effect on subG1
22 | CN(C)c1ccc(NC(=O)Cc2ccc(/C=C/C(=O)c3ncc[nH]3)cc2)cc1 [IPE-5, (E)-2-(4-(3-(1H-imidazol-2-yl)-3-oxoprop-1-en-1-yl)phenyl)-N-(4-(dimethylamino)phenyl)acetamid] | 52.1% | –
23 | O=C(Cc1ccc(CCC(=O)c2ncc[nH]2)cc1)Nc1ccccc1 [IPE-28, 2-(4-(3-(1H-imidazol-2-yl)-3-oxopropyl)phenyl)-N-phenylacetamide] | 92.8% | growth inhibition activity (in words) [1]: virtually inactive
24 | O=C(Cc1ccc(/C=C/C(=O)c2ncc[nH]2)cc1)Nc1cc(C(F)(F)F)cc(C(F)(F)F)c1 [IPE-14, (E)-2-(-4(3-(1H-imidazol-2-yl)-3-oxoprop-1-en-1-yl)phenyl)-N-(bis(3,5-trifluoromethyl)phenyl)acetamide] | – | Mean % growth at 10 μM [1]: 77.21%
25 | 4-(3-(2-Hydroxyphenyl)-3-oxopropyl)phenyl)-N-(naphthalen-1-yl)acetamide [HPE-33] | – | Mean % growth at 10 μM [1]: 91.98%
